# Assay results: ChEMBL document CHEMBL4354866, “TREK Channel Family Activator with a Well-Defined Structure-Activation Relationship for Pain and Neurogenic Inflammation” (J Med Chem, 2020)
# Active and inactive are the calls of the source.
# Assays:
# Mus musculus [1] = experiment: Analgesic activity in cerulein-induced mouse model of acute pancreatitis assessed as reduction in myeloperoxidase activity at 10 mg/kg, ip administered at 2 hrs interval for 10 hrs starting from post-first cerulein challenge and measured 12 hrs post-first cerulein challenge; assay type: functional, organism-based
# Outline: (§1)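 Cerulein pancreatitis: 7 hourly i.p. injections of 50 µg/kg; 10 mg/kg compound i.p. at 2, 4, 6, 8 and 10 h. Mice killed at 12 h and pancreas harvested for MPO activity and H&E histology. Ten random fields per slide scored blind by two observers for edema, inflammatory infiltration and acinar necrosis; n = 6.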
# [2] = biological target: T1, Potassium channel subfamily K member 2 (Homo sapiens) (UniProt O95069); experiment: Activation of recombinant human TREK1 expressed in HEK293T cells assessed as increase in K+ current amplitude at 30 uM by whole cell voltage clamp electrophysiological analysis; assay type: cell-based
# T1 sequence (whole entry): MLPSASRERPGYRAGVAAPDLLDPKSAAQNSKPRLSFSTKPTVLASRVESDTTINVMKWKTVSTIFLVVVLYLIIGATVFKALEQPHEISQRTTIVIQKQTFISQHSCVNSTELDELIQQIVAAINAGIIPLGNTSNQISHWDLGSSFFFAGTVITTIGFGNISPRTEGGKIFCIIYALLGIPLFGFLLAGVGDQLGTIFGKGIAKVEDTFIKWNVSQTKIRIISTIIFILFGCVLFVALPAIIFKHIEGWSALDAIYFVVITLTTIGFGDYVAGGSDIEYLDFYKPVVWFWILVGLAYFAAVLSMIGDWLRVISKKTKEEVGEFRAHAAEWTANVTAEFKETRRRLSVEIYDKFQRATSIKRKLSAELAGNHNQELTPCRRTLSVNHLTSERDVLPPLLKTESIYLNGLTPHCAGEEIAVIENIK
# Mus musculus [3] = experiment: Analgesic activity in mouse assessed as increase in tail flick latency time at 5 mg/kg, ip at 52 degC by tail immersion test; assay type: functional, organism-based
# Outline: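 Male BALB/c or C57BL/6 mice, 6–8 weeks, acclimated in a holder 15 min/day for 3 days. Distal 3 cm of tail immersed at 5, 20, 40, 46 or 52 °C; flick latency recorded, cut-off 15 s. Compound i.p. in 5% DMSO/5% Tween 80/90% saline (1.25–10 mg/kg at 52 °C; 5 mg/kg across temperatures).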
# Mus musculus [4] = experiment: (§2) Analgesic activity in cerulein-induced mouse model of acute pancreatitis assessed as reduction in pancreatic necrosis at 10 mg/kg, ip administered at 2 hrs interval for 10 hrs starting from post-first cerulein challenge and measured 12 hrs post-first cerulein challenge by H and E staining based histopathological analysis; assay type: functional, organism-based; outline: as §1
# Mus musculus [5] = experiment: as §2, with “inflammatory infiltration” for “necrosis”; assay type: functional, organism-based; outline: as §1
# Mus musculus [6] = experiment: as §2, with “edema” for “necrosis”; assay type: functional, organism-based; outline: as §1
# Mus musculus [7] = experiment: Analgesic activity in mouse model of spared nerve injury assessed as reduction in cold hyperalgesia at 30 mg/kg, ip measured at 7 days interval for up to 21 days post spared nerve injury by cold plantar test; assay type: functional, organism-based
# Outline: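 Male mice (BALB/c or C57BL/6, 6-8 weeks) after SNI; compound given i.p. in 5% DMSO, 5% Tween 80, 90% saline. Mice acclimated 3 days on a 6 mm glass plate. A syringe packed with powdered dry ice was applied under the centre of the left hindpaw. Paw withdrawal latency was timed by stopwatch with a 30 s cutoff. Groups compared by unpaired t test or Mann-Whitney.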
# [8] = biological target: T1, Potassium channel subfamily K member 2 (Homo sapiens); experiment: Activation of recombinant human TREK1 expressed in HEK293T cells assessed as increase in K+ current amplitude at 1 mM by whole cell voltage clamp electrophysiological analysis; assay type: cell-based
structure (smiles),measurement,setting,value
Cc1ccc2nc(-c3ccc(NC(=O)C4CCCC4)cc3)sc2c1,Activity,Mus musculus [1],inactive
same,Activity,[2],inactive
same,Activity,Mus musculus [3],inactive
same,Activity,Mus musculus [4],inactive
same,Activity,Mus musculus [5],inactive
same,Activity,Mus musculus [6],inactive
COC(=O)[C@H]1CC[C@@H](C(=O)Nc2ccc(-c3nc4ccc(C)cc4s3)cc2)C1,Activity,[2],inactive
CC(C)C[C@H](CN)CC(=O)O,Activity,Mus musculus [7],Active
C[N+](C)(C)CCSS(C)(=O)=O,Activity,[8],inactive
